{"data": "Assay results pooled from the literature", "ADORA2B": "Adenosine receptor A2b (ADORA2B, Homo sapiens, UniProt P29275)", "CFTR": "Cystic fibrosis transmembrane conductance regulator (CFTR, Homo sapiens, UniProt P13569)", "PKN3": "Serine/threonine-protein kinase N3 (PKN3, Homo sapiens, UniProt Q6P5Z2)", "note": "Each line is one published result; the experiments were not run side by side."}
{"SMILES": "O=C(c1ccc(F)cc1)N(Cc1ccccc1)C1CCCCC1", "target": "Muscarinic acetylcholine receptor M1 (CHRM1, Homo sapiens, UniProt P11229)", "assay": "cell-free assay", "setting": "10 µM", "inhibition": "-1%"}
{"SMILES": "Oc1ncnc2[nH]ncc12", "target": "Xanthine dehydrogenase/oxidase (XDH, Homo sapiens, UniProt P47989)", "assay": "enzyme activity, inhibitor, absorbance", "setting": "500 µM", "inhibition": "100%"}
{"SMILES": "CCOC(=O)C1=C(C)NC(c2ccccc2)=C(C(=O)OCc2ccccc2)C1C#Cc1ccccc1 (stereo not drawn)", "target": "Adenosine receptor A1 (Mus musculus, UniProt Q60612)", "assay": "ligand displacement, radioligand", "setting": "10 µM, cell membranes", "inhibition": "0%"}
{"SMILES": "CCN1CCCn2c1nc1c2c(=O)n(C)c(=O)n1C", "target": "ADORA2B", "assay": "ligand displacement, radioligand", "setting": "10 µM, cell membranes", "inhibition": "12%"}
{"SMILES": "CC(=NNC(=O)C(=O)Nc1ccc2ccccc2c1)c1cc(Br)c(O)c(Br)c1O", "target": "CFTR", "assay": "ion current, inhibitor", "setting": "50 µM", "inhibition": "95%"}
{"SMILES": "CCC(C)N1CCCn2c1nc1c2c(=O)n(C)c(=O)n1C (stereo not drawn)", "target": "ADORA2B", "assay": "ligand displacement, radioligand", "setting": "10 µM, cell membranes", "inhibition": "-9%"}
{"SMILES": "O=C(NN=Cc1cc(Br)c(O)c(Br)c1)C(=O)Nc1ccc2ccccc2c1", "target": "CFTR", "assay": "ion current, inhibitor", "setting": "50 µM", "inhibition": "80%"}
{"SMILES": "CC(C)CC(C)N1CCCn2c1nc1c2c(=O)n(C)c(=O)n1C (stereo not drawn)", "target": "ADORA2B", "assay": "ligand displacement, radioligand", "setting": "10 µM, cell membranes", "inhibition": "1%"}
{"SMILES": "CC(C)(NC(=O)OC1CCCCC1)c1csc(-c2ccc(F)cc2)n1", "target": "N-terminal Xaa-Pro-Lys N-methyltransferase 1 (Homo sapiens, UniProt Q9BV86)", "assay": "enzyme activity, inhibitor, fluorescence", "setting": "100 µM", "inhibition": "< 50%"}
{"SMILES": "CCN(c1cc(C#CCN2CCOCC2)cc(C(=O)NCc2c(C)cc(C)[nH]c2=O)c1C)[C@H]1CC[C@H](N(C)CCOC)CC1", "target": "Histone-lysine N-methyltransferase NSD2 (NSD2, Homo sapiens, UniProt O96028)", "assay": "enzyme activity, inhibitor", "setting": "1 µM", "inhibition": "26%"}
{"SMILES": "CC(C)CCCC(C)N1CCCn2c1nc1c2c(=O)n(C)c(=O)n1C (stereo not drawn)", "target": "ADORA2B", "assay": "ligand displacement, radioligand", "setting": "10 µM, cell membranes", "inhibition": "0%"}
{"SMILES": "CN(C)C1CCN(CC#Cc2nn(C3CCCC3)c3nc(NCc4ccccc4)ncc23)C1 (stereo not drawn)", "target": "Dual specificity protein kinase CLK2 (CLK2, Homo sapiens, UniProt P49760)", "assay": "enzyme activity, inhibitor, FRET", "setting": "10 µM", "inhibition": "33%"}
{"SMILES": "Cn1cncc1C1=CN(c2ncnc3[nH]cnc23)CCS1", "target": "PKN3", "assay": "enzyme activity, inhibitor, radiometric", "setting": "2 µM", "inhibition": "80.4%"}
{"SMILES": "O=C(CNc1ccc(Cl)cc1)NN=Cc1cc(Br)c(O)c(Br)c1O", "target": "CFTR", "assay": "ion current, inhibitor", "setting": "50 µM", "inhibition": "91%"}
{"SMILES": "CC(=O)c1nn(CC(=O)N2C[C@H](F)C[C@H]2C(=O)Nc2cccc(Br)n2)c2ccc(-c3cnc(C)nc3)cc12", "target": "Chymase (CMA1, Homo sapiens, UniProt P23946)", "assay": "enzyme activity, inhibitor", "setting": "10 µM", "inhibition": "-1.2%"}
{"SMILES": "C=CN1CCCn2c1nc1c2c(=O)n(C)c(=O)n1C", "target": "ADORA2B", "assay": "ligand displacement, radioligand", "setting": "10 µM, cell membranes", "inhibition": "1%"}
{"SMILES": "CCN(CC)c1ccc(C2Nc3ccc(C(=O)c4ccccc4)cc3NC3=C2C(=O)CC(C)(C)C3)cc1 (stereo not drawn)", "target": "Beta-3 adrenergic receptor (ADRB3, Homo sapiens, UniProt P13945)", "assay": "ligand displacement, radioligand", "setting": "10 µM", "inhibition": "0%"}
{"SMILES": "CC(Nc1ccc2ccccc2c1)C(=O)NN=Cc1cc(Br)c(O)c(Br)c1O (stereo not drawn)", "target": "CFTR", "assay": "ion current, inhibitor", "setting": "50 µM", "inhibition": "91%"}
{"SMILES": "CC(C)N1CCCn2c1nc1c2c(=O)n(C)c(=O)n1C", "target": "ADORA2B", "assay": "ligand displacement, radioligand", "setting": "10 µM, cell membranes", "inhibition": "-4%"}
{"SMILES": "Cc1ccc(NCC(=O)NN=Cc2cc(Br)c(O)c(Br)c2O)cc1", "target": "CFTR", "assay": "ion current, inhibitor", "setting": "50 µM", "inhibition": "79%"}
{"SMILES": "COc1cc(NC(C)=O)c(Cl)cc1C(=O)Nc1nccs1", "target": "ADORA2B", "assay": "cell-free assay", "setting": "10 µM", "inhibition": "-34.6%"}
{"SMILES": "CCCC(C)N1CCCn2c1nc1c2c(=O)n(C)c(=O)n1C (stereo not drawn)", "target": "ADORA2B", "assay": "ligand displacement, radioligand", "setting": "10 µM, cell membranes", "inhibition": "0%"}
{"SMILES": "O=C(c1ccc(Cl)cc1)N(Cc1ccccc1)C1CCCCC1", "target": "Prostaglandin E2 receptor EP2 subtype (PTGER2, Homo sapiens, UniProt P43116)", "assay": "cell-free assay", "setting": "10 µM", "inhibition": "14.3%"}
{"SMILES": "Cn1cnc(Br)c1C1=CN(c2ncnc3[nH]cnc23)CCS1", "target": "PKN3", "assay": "enzyme activity, inhibitor, radiometric", "setting": "2 µM", "inhibition": "88.3%"}
